Test results from PMC9272570 (Journal of Drug Delivery Science and Technology, 2022).

What was measured:
Dissolution studies = assay type: physicochemical; settings: 50 rpm
Method in brief: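 900 ml medium (0.01 M phosphate buffer), 37 ± 0.5 °C. Load: 400 mg test compound or equivalent; formulations contained avicel and aerosil. 5 ml samples withdrawn at 5, 10, 15, 30, 45 and 60 min, filtered (0.45 μm) and replaced with fresh medium. Quantified by reversed-phase C18 HPLC (0.02 M KH2PO4 pH 6.8:acetonitrile 25:75). Cumulative amount dissolved expressed as % of load. Triplicates.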

duodenum = assay: In-situ rabbit intestinal perfusion, duodenum; assay type: in vivo
Method in brief: (§1)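 Rabbits were anaesthetised with IM chlorpromazine 2 mg/kg, then ketamine 45 mg/kg twice at a 15 min interval. The segment was cannulated (duodenum 15 cm, jejuno-ileum 30 cm) and rinsed with 37 °C saline. Test compound at 30 μg/ml in PBS with 10% v/v PEG 200 was perfused at 0.27 ml/min. Effluent was collected every 10 min for 2 h, weighed and assayed by HPLC-UV at 210 nm. Fa, ARL and L95% came from second-hour, water-flux-corrected Cout/Cin. Pathway was judged from PeA dependence on water flux.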

jejuno-ileum = assay: In-situ rabbit intestinal perfusion, jejuno-ileum; assay type: in vivo
Method in brief: as §1

[1] = SEM in brackets, n = 3, listed as lopinavir
[2] = from regression of absorptive clearance vs water flux

total amount liberated after 1 h (Dissolution studies; 1% w/v Tween 80 in phosphate buffer pH 6.8, 37 °C): 41.85 % of the dose
% DE (dissolution efficiency) (Dissolution studies; 900 ml 1% w/v Tween 80 in 0.01 M phosphate buffer pH 6.8, 37 °C, 60 min, SD, n = 3): 24.96 (1.48) %
ARL (anatomical reserve length) (duodenum): −261.18 cm
%Fa/L (percentage fraction absorbed per unit length) (duodenum; SEM in brackets, n = 3): 1.61 (0.454) %cm^−1
L95% (required length for 95% absorption) (duodenum; SEM in brackets, n = 3): 276.18 (121.5) cm
Rout/Rin (fraction remaining after absorption) (duodenum; SEM in brackets, n = 3): 0.759 (0.068)
L95% (required length for 95% absorption) (duodenum; [1]): 276.18 cm
Absorption pathway: Paracellular (duodenum; [2]): 38.3%
Absorption pathway: Transcellular (duodenum; [2]): 61.7%
ARL (anatomical reserve length) (jejuno-ileum): −240.22 cm
%Fa/L (percentage fraction absorbed per unit length) (jejuno-ileum; SEM in brackets, n = 3): 1.17 (0.27) %cm^−1
L95% (required length for 95% absorption) (jejuno-ileum; SEM in brackets, n = 3): 339.54 (79.03) cm
Rout/Rin (fraction remaining after absorption) (jejuno-ileum; SEM in brackets, n = 3): 0.657 (0.083)
L95% (required length for 95% absorption) (jejuno-ileum; [1]): 339.54 cm
Absorption pathway: Paracellular (jejuno-ileum; [2]): 0%
Absorption pathway: Transcellular (jejuno-ileum; [2]): 100%
SMILES: Cc1cccc(C)c1OCC(=O)N[C@@H](Cc1ccccc1)[C@@H](O)C[C@H](Cc1ccccc1)NC(=O)[C@H](C(C)C)N1CCCNC1=O [Pure Lopinavir, Lopinavir]
